≈ marks a conversion by molar mass, not a printed value.
Columns and labels:
Type in all cases: functional
Streptococcus pneumoniae [1] = test: Antibacterial activity against erythromycin-resistant Streptococcus pneumoniae 12-6 by broth microdilution method
Streptococcus pneumoniae [2] = test: Antibacterial activity against erythromycin-resistant Streptococcus pneumoniae 12-5 by broth microdilution method
Streptococcus pneumoniae [3] = test: Antibacterial activity against erythromycin-sensitive Streptococcus pneumoniae 12-14 by broth microdilution method
In short: (§1)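 Strains obtained from the Institute of Medicinal Biotechnology, Academy of Medical Sciences & Peking Union Medical College. MIC determined in vitro by broth microdilution following NCCLS recommendations.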

Streptococcus pneumoniae [4] = test: Antibacterial activity against erythromycin-sensitive Streptococcus pneumoniae 12-10 by broth microdilution method; in short: as §1
Streptococcus pneumoniae [5] = test: Antibacterial activity against erythromycin-sensitive Streptococcus pneumoniae 12-8 by broth microdilution method; in short: as §1
Streptococcus pneumoniae [6] = test: Antibacterial activity against erythromycin-sensitive Streptococcus pneumoniae 12-4 by broth microdilution method
Streptococcus pneumoniae [7] = test: Antibacterial activity against erythromycin-sensitive Streptococcus pneumoniae 12-1 by broth microdilution method; in short: as §1
Streptococcus pyogenes [8] = test: Antibacterial activity against erythromycin-resistant Streptococcus pyogenes 11-2 by broth microdilution method
Streptococcus pyogenes [9] = test: Antibacterial activity against erythromycin-sensitive Streptococcus pyogenes ATCC 19625 by broth microdilution method; in short: as §1
[10] = test system: Staphylococcus epidermidis; test: Antibacterial activity against methicillin-resistant Staphylococcus epidermidis 12-11 by broth microdilution method
[11] = test system: Staphylococcus epidermidis; test: Antibacterial activity against methicillin-resistant Staphylococcus epidermidis 12-4 by broth microdilution method
[12] = test system: Staphylococcus epidermidis; test: Antibacterial activity against methicillin-sensitive Staphylococcus epidermidis 12-5 by broth microdilution method; in short: as §1
[13] = test system: Staphylococcus epidermidis; test: Antibacterial activity against methicillin-sensitive Staphylococcus epidermidis 11-20 by broth microdilution method; in short: as §1
[14] = test system: Staphylococcus epidermidis; test: Antibacterial activity against methicillin-sensitive Staphylococcus epidermidis ATCC 12228 by broth microdilution method; in short: as §1
Staphylococcus aureus [15] = test: Antibacterial activity against methicillin-resistant Staphylococcus aureus 12-31 by broth microdilution method
Staphylococcus aureus [16] = test: Antibacterial activity against methicillin-sensitive Staphylococcus aureus 12-32 by broth microdilution method; in short: as §1
Staphylococcus aureus [17] = test: Antibacterial activity against methicillin-sensitive Staphylococcus aureus ATCC 29213 by broth microdilution method; in short: as §1

In the case of `CC[C@H]1OC(=O)[C@H](C)[C@@H](O[C@H]2C[C@@](C)(OC)[C@@H](O[C@@H]3O[C@H](C)[C@@H](OCc4ccccc4)[C@H](N(C)C)[C@H]3O)[C@H](C)O2)[C@H](C)[C@@H](O[C@@H]2O[C@H](C)C[C@H](N(C)C)[C@H]2O)[C@@](C)(OC)C[C@@H](C)C(=O)[C@H](C)[C@H]2OC(=O)O[C@@]21C`, the MIC (Streptococcus pneumoniae [1]) is reported as 32 µg/mL (≈ 30.8 µM), the MIC (Streptococcus pneumoniae [2]) is reported as 32 µg/mL (≈ 30.8 µM) and the MIC (Streptococcus pneumoniae [3]) is reported as 4 µg/mL (≈ 3.86 µM). For the same compound, the MIC (Streptococcus pneumoniae [4]) was 1 µg/mL (≈ 0.964 µM), the MIC (Streptococcus pneumoniae [5]) was 2 µg/mL (≈ 1.93 µM) and the MIC (Streptococcus pneumoniae [6]) was 32 µg/mL (≈ 30.8 µM). The MIC (Streptococcus pneumoniae [7]) was 2 µg/mL (≈ 1.93 µM), the MIC (Streptococcus pyogenes [8]) was > 32 µg/mL and the MIC (Streptococcus pyogenes [9]) was 2 µg/mL (≈ 1.93 µM). For the same compound, the MIC [10] was 16 µg/mL (≈ 15.4 µM), the MIC [11] was > 32 µg/mL and the MIC [12] was 16 µg/mL (≈ 15.4 µM). The MIC [13] was 16 µg/mL (≈ 15.4 µM), the MIC [14] was > 32 µg/mL and the MIC (Staphylococcus aureus [15]) was > 32 µg/mL. It also gave an MIC (Staphylococcus aureus [16]) of 16 µg/mL (≈ 15.4 µM) and an MIC (Staphylococcus aureus [17]) of 16 µg/mL (≈ 15.4 µM).
For `CC[C@H]1OC(=O)[C@H](C)[C@@H](O[C@H]2C[C@@](C)(OC)[C@@H](O[C@@H]3O[C@H](C)[C@@H](O)[C@H](N(C)C)[C@H]3OC(=O)c3ccccc3)[C@H](C)O2)[C@H](C)[C@@H](O[C@@H]2O[C@H](C)C[C@H](N(C)C)[C@H]2O)[C@@](C)(OC)C[C@@H](C)C(=O)[C@H](C)[C@H]2OC(=O)O[C@@]21C`, the MIC (Streptococcus pneumoniae [1]) was 32 µg/mL (≈ 30.4 µM), the MIC (Streptococcus pneumoniae [2]) was 32 µg/mL (≈ 30.4 µM) and the MIC (Streptococcus pneumoniae [3]) was 2 µg/mL (≈ 1.9 µM). For the same compound, the MIC (Streptococcus pneumoniae [4]) was 2 µg/mL (≈ 1.9 µM), the MIC (Streptococcus pneumoniae [5]) was 1 µg/mL (≈ 0.951 µM) and the MIC (Streptococcus pneumoniae [6]) was 16 µg/mL (≈ 15.2 µM). The MIC (Streptococcus pneumoniae [7]) was 1 µg/mL (≈ 0.951 µM), the MIC (Streptococcus pyogenes [8]) was 32 µg/mL (≈ 30.4 µM) and the MIC (Streptococcus pyogenes [9]) was 1 µg/mL (≈ 0.951 µM). The MIC [10] was ≤ 1 µg/mL, the MIC [11] was 8 µg/mL (≈ 7.61 µM) and the MIC [12] was 2 µg/mL (≈ 1.9 µM). The MIC [13] was 4 µg/mL (≈ 3.8 µM), the MIC [14] was 2 µg/mL (≈ 1.9 µM) and the MIC (Staphylococcus aureus [15]) was > 32 µg/mL. The MIC (Staphylococcus aureus [16]) was 2 µg/mL (≈ 1.9 µM) and the MIC (Staphylococcus aureus [17]) was 2 µg/mL (≈ 1.9 µM).
Compound `CC[C@H]1OC(=O)[C@H](C)[C@@H](O[C@H]2C[C@@](C)(OC)[C@@H](O[C@@H]3O[C@H](C)[C@@H](O)[C@H](N(C)C)[C@H]3O)[C@H](C)O2)[C@H](C)[C@@H](O[C@@H]2O[C@H](C)C[C@H](N(C)C)[C@H]2O)[C@@](C)(OC)C[C@@H](C)C(=O)[C@H](C)[C@H]2OC(=O)O[C@@]21C` has an MIC (Streptococcus pneumoniae [1]) of 16 µg/mL (≈ 16.9 µM), an MIC (Streptococcus pneumoniae [2]) of 16 µg/mL (≈ 16.9 µM) and an MIC (Streptococcus pneumoniae [3]) of 2 µg/mL (≈ 2.11 µM). The MIC (Streptococcus pneumoniae [4]) was 1 µg/mL (≈ 1.06 µM), the MIC (Streptococcus pneumoniae [5]) was 1 µg/mL (≈ 1.06 µM) and the MIC (Streptococcus pneumoniae [6]) was 4 µg/mL (≈ 4.22 µM). The MIC (Streptococcus pneumoniae [7]) was 2 µg/mL (≈ 2.11 µM), the MIC (Streptococcus pyogenes [8]) was 16 µg/mL (≈ 16.9 µM) and the MIC (Streptococcus pyogenes [9]) was 2 µg/mL (≈ 2.11 µM). For the same compound, the MIC [10] was 16 µg/mL (≈ 16.9 µM), the MIC [11] was 32 µg/mL (≈ 33.8 µM) and the MIC [12] was 16 µg/mL (≈ 16.9 µM). For the same compound, the MIC [13] was 16 µg/mL (≈ 16.9 µM), the MIC [14] was 32 µg/mL (≈ 33.8 µM) and the MIC (Staphylococcus aureus [15]) was > 32 µg/mL. It also gave an MIC (Staphylococcus aureus [16]) of 32 µg/mL (≈ 33.8 µM) and an MIC (Staphylococcus aureus [17]) of 16 µg/mL (≈ 16.9 µM).
`CC[C@H]1OC(=O)[C@H](C)[C@@H](O[C@H]2C[C@@](C)(OC)[C@@H](O[C@@H]3O[C@H](C)[C@@H](O)[C@H](N(C)C)[C@H]3OC(=O)c3ccccc3)[C@H](C)O2)[C@H](C)[C@@H](O[C@@H]2O[C@H](C)C[C@H](N(C)C)[C@H]2O)[C@@](C)(OC)C[C@@H](C)C(=O)/C(C)=C/[C@]1(C)O` was tested, and the MIC (Streptococcus pneumoniae [1]) was > 32 µg/mL, the MIC (Streptococcus pneumoniae [2]) was > 32 µg/mL and the MIC (Streptococcus pneumoniae [3]) was > 32 µg/mL. For the same compound, the MIC (Streptococcus pneumoniae [4]) was > 32 µg/mL, the MIC (Streptococcus pneumoniae [5]) was 16 µg/mL (≈ 15.9 µM) and the MIC (Streptococcus pneumoniae [6]) was > 32 µg/mL. The MIC (Streptococcus pneumoniae [7]) was 1 µg/mL (≈ 0.993 µM), the MIC (Streptococcus pyogenes [8]) was > 32 µg/mL and the MIC (Streptococcus pyogenes [9]) was 1 µg/mL (≈ 0.993 µM). The MIC [10] was 32 µg/mL (≈ 31.8 µM), the MIC [11] was > 32 µg/mL and the MIC [12] was 32 µg/mL (≈ 31.8 µM). For the same compound, the MIC [13] was > 32 µg/mL, the MIC [14] was 32 µg/mL (≈ 31.8 µM) and the MIC (Staphylococcus aureus [15]) was > 32 µg/mL. For the same compound, the MIC (Staphylococcus aureus [16]) was > 32 µg/mL and the MIC (Staphylococcus aureus [17]) was > 32 µg/mL.
In the case of `CC[C@H]1OC(=O)[C@H](C)[C@@H](O[C@H]2C[C@@](C)(OC)[C@@H](O)[C@H](C)O2)[C@H](C)[C@@H](O[C@@H]2O[C@H](C)C[C@H](N(C)C)[C@H]2O)[C@](C)(OC)C[C@@H](C)C(=O)[C@H](C)[C@@H](O)[C@]1(C)O` [CLARITHROMYCIN], the MIC (Streptococcus pneumoniae [1]) is reported as > 32 µg/mL, the MIC (Streptococcus pneumoniae [2]) is reported as > 32 µg/mL and the MIC (Streptococcus pneumoniae [3]) is reported as 1 µg/mL (≈ 1.34 µM). The MIC (Streptococcus pneumoniae [4]) was 1 µg/mL (≈ 1.34 µM), the MIC (Streptococcus pneumoniae [5]) was 1 µg/mL (≈ 1.34 µM) and the MIC (Streptococcus pneumoniae [6]) was 2 µg/mL (≈ 2.67 µM). The MIC (Streptococcus pneumoniae [7]) was 1 µg/mL (≈ 1.34 µM), the MIC (Streptococcus pyogenes [8]) was 4 µg/mL (≈ 5.35 µM) and the MIC (Streptococcus pyogenes [9]) was ≤ 1 µg/mL. For the same compound, the MIC [10] was 4 µg/mL (≈ 5.35 µM), the MIC [11] was 32 µg/mL (≈ 42.8 µM) and the MIC [12] was ≤ 1 µg/mL. The MIC [13] was 8 µg/mL (≈ 10.7 µM), the MIC [14] was ≤ 1 µg/mL and the MIC (Staphylococcus aureus [15]) was > 32 µg/mL. For the same compound, the MIC (Staphylococcus aureus [16]) was 4 µg/mL (≈ 5.35 µM) and the MIC (Staphylococcus aureus [17]) was ≤ 1 µg/mL.
In the case of `CC[C@H]1OC(=O)[C@H](C)C(=O)[C@H](C)[C@@H](O[C@@H]2O[C@H](C)C[C@H](N(C)C)[C@H]2O)[C@](C)(OC)C[C@@H](C)C(=O)[C@H](C)[C@H]2N(CCCCn3cnc(-c4cccnc4)c3)C(=O)O[C@]12C` [TELITHROMYCIN], the MIC (Streptococcus pneumoniae [1]) is reported as ≤ 2 µg/mL, the MIC (Streptococcus pneumoniae [2]) is reported as ≤ 2 µg/mL and the MIC (Streptococcus pneumoniae [3]) is reported as ≤ 2 µg/mL. The MIC (Streptococcus pneumoniae [4]) was ≤ 2 µg/mL, the MIC (Streptococcus pneumoniae [5]) was ≤ 2 µg/mL and the MIC (Streptococcus pneumoniae [6]) was ≤ 2 µg/mL. The MIC (Streptococcus pneumoniae [7]) was ≤ 2 µg/mL, the MIC (Streptococcus pyogenes [8]) was 2 µg/mL (≈ 2.46 µM) and the MIC (Streptococcus pyogenes [9]) was ≤ 2 µg/mL. For the same compound, the MIC [10] was ≤ 2 µg/mL, the MIC [11] was ≤ 2 µg/mL and the MIC [12] was ≤ 2 µg/mL. The MIC [13] was ≤ 2 µg/mL, the MIC [14] was ≤ 2 µg/mL and the MIC (Staphylococcus aureus [15]) was > 64 µg/mL. For the same compound, the MIC (Staphylococcus aureus [16]) was ≤ 2 µg/mL and the MIC (Staphylococcus aureus [17]) was ≤ 2 µg/mL.

From ChEMBL document CHEMBL2440040, “Synthesis of 4″-O-desosaminyl clarithromycin derivatives and their anti-bacterial activities” (2013)
